Assays:
MA104 cells = test: Cytotoxicity by microscopical cell morphology evaluation; assay type: cell-based; settings: mean of three independent experiments
Outline: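 Toxicity to MA104 cells was scored by microscopic assessment of cell morphology. Cells were grown in 199 medium with 10% fetal bovine serum and antibiotics at 37 °C in humidified 5% CO2. Test compound was dissolved in 1% DMSO in 199 medium and filtered at 0.22 μm. CC50 was estimated by linear regression of concentration–effect curves, as the mean of three independent experiments.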

[1] = tested on: human rotavirus (Wa-1 strain); test: Antirotavirus activity by cytopathic effect; assay type: cell-based; settings: for antiviral (antirotavirus) activity in words: non-cytotoxic concentrations; for IC50: human rotavirus, NA = no antiviral activity
Outline: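 MA104 cells grown in 199 medium with 10% fetal bovine serum, penicillin G, streptomycin and amphotericin B at 37 °C, 5% CO2, were infected with human rotavirus Wa-1, which had been propagated in MA104 cells with trypsin (5 μg/ml) and titred as TCID50/ml. Test compound was dissolved in 1% DMSO in 199 medium and filter-sterilised. Read-out was cytopathic-effect inhibition. IC50 came from linear regression of concentration–effect curves, as the mean of three independent experiments.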

rotavirus = rotavirus infection in vitro; cited from earlier work

O=c1c(O)c(-c2ccccc2O)oc2ccccc12 [compound 1]
CC50 (MA104 cells; flavonols (Table 1)): 61.4 µM
antiviral (antirotavirus) activity in words [1]: did not grant antiviral activity

O=c1c(O)c(-c2cccc(O)c2)oc2ccccc12 [compound 2]
CC50 (MA104 cells; flavonols (Table 1)): 61.4 µM
IC50 ([1]; flavonols (Table 1)): 27.5 µM

O=c1c(O)c(-c2ccc(O)cc2)oc2ccccc12 [compound 3]
CC50 (MA104 cells; flavonols (Table 1)): 61.4 µM
antiviral (antirotavirus) activity in words [1]: did not grant antiviral activity

O=c1c(O)c(-c2ccc(O)c(O)c2)oc2ccccc12 [compound 4]
CC50 (MA104 cells; flavonols (Table 1)): 57.7 µM
IC50 ([1]; flavonols (Table 1)): 14.4 µM

O=c1c(O)c(-c2cc(O)ccc2O)oc2ccccc12 [compound 5]
CC50 (MA104 cells; flavonols (Table 1)): 57.7 µM
antiviral (antirotavirus) activity in words [1]: did not grant antiviral activity

O=c1c(O)c(-c2cc(O)c(O)c(O)c2)oc2ccccc12 [compound 6]
CC50 (MA104 cells; flavonols (Table 1)): 27.2 µM
IC50 ([1]; flavonols (Table 1)): 18.2 µM

COc1ccc(-c2oc3ccccc3c(=O)c2O)cc1 [compound 7]
CC50 (MA104 cells; flavonols (Table 1)): 29.1 µM
antiviral (antirotavirus) activity in words [1]: antiviral action was not observed

COc1ccccc1-c1oc2ccccc2c(=O)c1O [compound 8]
CC50 (MA104 cells; flavonols (Table 1)): 44.7 µM
antiviral (antirotavirus) activity in words [1]: antiviral action was not observed

COc1ccc(-c2oc3ccccc3c(=O)c2O)c(OC)c1 [compound 9]
CC50 (MA104 cells; flavonols (Table 1)): 52.3 µM
IC50 ([1]; flavonols (Table 1)): 26.2 µM

COc1ccc(-c2oc3ccccc3c(=O)c2O)cc1OC [compound 10]
CC50 (MA104 cells; flavonols (Table 1)): 52.3 µM
IC50 ([1]; flavonols (Table 1)): 13.1 µM

COc1cc(-c2oc3ccccc3c(=O)c2O)cc(OC)c1OC [compound 11]
CC50 (MA104 cells; flavonols (Table 1)): 47.5 µM
IC50 ([1]; flavonols (Table 1)): 11.9 µM

COc1ccc(-c2oc3ccccc3c(=O)c2O)c(OC)c1OC [compound 12]
CC50 (MA104 cells; flavonols (Table 1)): 23.8 µM
IC50 ([1]; flavonols (Table 1)): 6.09 µM

O=c1c(O)c(-c2ccc(OCc3ccccc3)cc2)oc2ccccc12 [compound 13]
CC50 (MA104 cells; flavonols (Table 1)): 22.7 µM
IC50 ([1]; flavonols (Table 1)): 3.78 µM
antiviral (antirotavirus) activity in words [1]: considerable antirotavirus action

CCOc1cccc(-c2oc3ccccc3c(=O)c2O)c1 [compound 14]
CC50 (MA104 cells; flavonols (Table 1)): 111 µM

CCOc1ccccc1-c1oc2ccccc2c(=O)c1O [compound 15]
CC50 (MA104 cells; flavonols (Table 1)): 111 µM

CCOc1ccc(-c2oc3ccccc3c(=O)c2O)c(OCC)c1 [compound 16]
CC50 (MA104 cells; flavonols (Table 1)): 47.8 µM

CCOc1ccc(OCC)c(-c2oc3ccccc3c(=O)c2O)c1 [compound 17]
CC50 (MA104 cells; flavonols (Table 1)): 23.9 µM
IC50 ([1]; flavonols (Table 1)): 12 µM

CCOc1ccc(-c2oc3ccccc3c(=O)c2O)cc1OCC [compound 18]
CC50 (MA104 cells; flavonols (Table 1)): 47.8 µM
IC50 ([1]; flavonols (Table 1)): 7.97 µM
antiviral (antirotavirus) activity in words [1]: promising antiviral activity

O=c1c(O)c(-c2ccccc2OCc2ccccc2)oc2ccccc12 [compound 19]
CC50 (MA104 cells; flavonols (Table 1)): 45.3 µM
IC50 ([1]; flavonols (Table 1)): 7.55 µM
antiviral (antirotavirus) activity in words [1]: considerable antirotavirus action

CCc1ccc(-c2oc3ccccc3c(=O)c2O)cc1 [compound 21]
CC50 (MA104 cells; flavonols (Table 1)): 14.7 µM
IC50 ([1]; flavonols (Table 1)): 3.64 µM
antiviral (antirotavirus) activity in words [1]: Antiviral activity was provided

CCCCOc1cccc(-c2oc3ccccc3c(=O)c2O)c1 [compound 22]
CC50 (MA104 cells; flavonols (Table 1)): 25.1 µM
IC50 ([1]; flavonols (Table 1)): 6.12 µM

CCCCOc1ccccc1-c1oc2ccccc2c(=O)c1O [compound 23]
CC50 (MA104 cells; flavonols (Table 1)): 302 µM
IC50 ([1]; flavonols (Table 1)): 75.4 µM

CCCCOc1ccc(-c2oc3ccccc3c(=O)c2O)cc1 [compound 24]
CC50 (MA104 cells; flavonols (Table 1)): 201 µM
IC50 ([1]; flavonols (Table 1)): 40.6 µM

CCCCOc1ccc(-c2oc3ccccc3c(=O)c2O)cc1OCCCC [compound 25]
CC50 (MA104 cells; flavonols (Table 1)): 40.8 µM
IC50 ([1]; flavonols (Table 1)): 6.8 µM
antiviral (antirotavirus) activity in words [1]: higher activity

CCCCOc1ccc(-c2oc3ccccc3c(=O)c2O)c(OCCCC)c1 [compound 26]
CC50 (MA104 cells; flavonols (Table 1)): 40.8 µM
IC50 ([1]; flavonols (Table 1)): 10.2 µM

O=c1c(O)c(-c2ccccc2)oc2cc(O)ccc12 [compound 27]
CC50 (MA104 cells; flavonols (Table 1)): 61.4 µM
IC50 ([1]; flavonols (Table 1)): 15.7 µM

O=c1c(O)c(-c2ccc(O)c(O)c2)oc2cc(O)cc(O)c12 [compound 28]
CC50 (MA104 cells; flavonols (Table 1)): 103 µM
antiviral (antirotavirus) activity in words [1]: antiviral activity was not observed

COc1ccc2oc(-c3ccccc3)c(O)c(=O)c2c1 [compound 29]
CC50 (MA104 cells; flavonols (Table 1)): 29.1 µM

COc1ccc2c(=O)c(O)c(-c3ccccc3)oc2c1 [compound 30]
CC50 (MA104 cells; flavonols (Table 1)): 29.1 µM

COc1ccc(-c2oc3cccc(OC)c3c(=O)c2O)cc1 [compound 31]
CC50 (MA104 cells; flavonols (Table 1)): 26.2 µM
IC50 ([1]; flavonols (Table 1)): 4.69 µM

COc1ccc(-c2oc3ccc(OC)cc3c(=O)c2O)cc1 [compound 32]
CC50 (MA104 cells; flavonols (Table 1)): 105 µM
IC50 ([1]; flavonols (Table 1)): 17.4 µM

COc1ccc(-c2oc3cc(OC)ccc3c(=O)c2O)cc1 [compound 33]
CC50 (MA104 cells; flavonols (Table 1)): 26.2 µM
IC50 ([1]; flavonols (Table 1)): 6.37 µM

COc1ccc(-c2oc3cc(OC)ccc3c(=O)c2O)c(OC)c1 [compound 34]
CC50 (MA104 cells; flavonols (Table 1)): 47.4 µM
IC50 ([1]; flavonols (Table 1)): 11.8 µM

CCOc1ccc2c(=O)c(O)c(-c3ccccc3)oc2c1 [compound 35]
CC50 (MA104 cells; flavonols (Table 1)): 111 µM

CCOc1ccc(-c2oc3cc(OCC)ccc3c(=O)c2O)cc1 [compound 36]
CC50 (MA104 cells; flavonols (Table 1)): 47.8 µM
IC50 ([1]; flavonols (Table 1)): 12 µM
antiviral (antirotavirus) activity in words [1]: antiviral activity was detected

CCOc1cccc(-c2oc3cc(OCC)ccc3c(=O)c2O)c1 [compound 37]
CC50 (MA104 cells; flavonols (Table 1)): 47.8 µM
IC50 ([1]; flavonols (Table 1)): 7.97 µM
antiviral (antirotavirus) activity in words [1]: antiviral activity was detected

CCCCOc1ccc2c(=O)c(O)c(-c3ccccc3)oc2c1 [compound 38]
CC50 (MA104 cells; flavonols (Table 1)): 50.3 µM
IC50 ([1]; flavonols (Table 1)): 8.38 µM
antiviral (antirotavirus) activity in words [1]: Antiviral activity was provided

O=c1c(O)c(-c2ccc(OCc3ccccc3)cc2)oc2cc(OCc3ccccc3)ccc12 [compound 39]
CC50 (MA104 cells; flavonols (Table 1)): 69.3 µM
IC50 ([1]; flavonols (Table 1)): 17.3 µM
antiviral (antirotavirus) activity in words [1]: Antiviral activity was provided

COc1c(OC)c(O)c2c(=O)cc(-c3ccc(O)cc3)oc2c1OC [compound 40]
CC50 (MA104 cells; flavones (Table 2)): 22.7 µM
IC50 ([1]; flavones (Table 2)): 7.56 µM

COc1c(-c2ccc(O)c(O)c2)oc2cc(O)cc(O)c2c1=O [compound 43]
CC50 (MA104 cells; flavones (Table 2)): 49.3 µM
IC50 ([1]; flavones (Table 2)): 12.3 µM
antiviral (antirotavirus) activity in words [1]: conferred an antiviral activity

C[C@@H]1O[C@@H](Oc2c(-c3ccc(O)c(O)c3)oc3cc(O)cc(O)c3c2=O)[C@H](O)[C@H](O)[C@H]1O [compound 44]
CC50 (MA104 cells; flavones (Table 2)): 69.6 µM
antiviral (antirotavirus) activity in words [1]: did not provide antiviral activity

C[C@@H]1O[C@@H](OC[C@H]2O[C@@H](Oc3c(-c4ccc(O)c(O)c4)oc4cc(O)cc(O)c4c3=O)[C@H](O)[C@@H](O)[C@@H]2O)[C@H](O)[C@H](O)[C@H]1O [compound 45, rutin]
antiviral (antirotavirus) activity in words [1]: did not provide antiviral activity
inhibitory effect on rotavirus infection in words (rotavirus): low inhibitory effect

O=c1c(OS(=O)(=O)O)c(-c2ccc(O)c(O)c2)oc2cc(O)cc(O)c12 [compound 47]
CC50 (MA104 cells; flavones (Table 2)): 40.9 µM
IC50 ([1]; flavones (Table 2)): 10.2 µM
antiviral (antirotavirus) activity in words [1]: conferred an antiviral activity

COc1ccc(-c2cc(=O)c3cc(OCc4ccccc4)ccc3o2)cc1 [compound 48]
CC50 (MA104 cells; flavones (Table 2)): 21.8 µM
antiviral (antirotavirus) activity in words [1]: antiviral activity was not shown

COc1ccc(-c2cc(=O)c3c(OC)c(OC)c(OC)c(OC)c3o2)cc1 [compound 49]
CC50 (MA104 cells; flavones (Table 2)): 168 µM
IC50 ([1]; flavones (Table 2)): 28.2 µM

COc1ccc(-c2cc(=O)c3c(O)cc(OC)cc3o2)cc1 [compound 50]
CC50 (MA104 cells; flavones (Table 2)): 52.4 µM
IC50 ([1]; flavones (Table 2)): 13.1 µM

COc1ccc(-c2cc(=O)c3c(O)c(OC)c(OC)c(OC)c3o2)cc1 [compound 51]
CC50 (MA104 cells; flavones (Table 2)): 43.6 µM
IC50 ([1]; flavones (Table 2)): 7.26 µM

COc1ccc(-c2cc(=O)c3c(O)c(OC)c(OC)cc3o2)cc1 [compound 52]
CC50 (MA104 cells; flavones (Table 2)): 23.8 µM
IC50 ([1]; flavones (Table 2)): 15.6 µM

COc1ccc(-c2cc(=O)c3c(OC)c(OC)c(OC)cc3o2)cc1OC [compound 54]
CC50 (MA104 cells; flavones (Table 2)): 41.9 µM
IC50 ([1]; flavones (Table 2)): 6.98 µM

COc1ccc(-c2cc(=O)c3c(OC)c(OC)c(OC)c(OC)c3o2)cc1OC [compound 55]
CC50 (MA104 cells; flavones (Table 2)): 38.8 µM
antiviral (antirotavirus) activity in words [1]: antiviral effect was not shown

COc1ccc(-c2oc3c(OC)c(OC)c(OC)c(OC)c3c(=O)c2OC)cc1OC [compound 57]
CC50 (MA104 cells; flavones (Table 2)): 36.1 µM
IC50 ([1]; flavones (Table 2)): 18 µM
antiviral (antirotavirus) activity in words [1]: weak antirotavirus activity

COc1cc(-c2oc3c(OC)c(OC)cc(O)c3c(=O)c2OC)ccc1O [compound 59]
CC50 (MA104 cells; flavones (Table 2)): 41.7 µM
IC50 ([1]; flavones (Table 2)): 6.95 µM

COc1ccc(-c2oc3c(OC)c(OC)c(OC)c(O)c3c(=O)c2OC)cc1O [compound 60]
CC50 (MA104 cells; flavones (Table 2)): 77.2 µM
IC50 ([1]; flavones (Table 2)): 77.2 µM

COc1ccc(-c2cc(=O)c3c(O)cc(O[C@@H]4O[C@H](CO[C@@H]5O[C@@H](C)[C@H](O)[C@@H](O)[C@H]5O)[C@@H](O)[C@H](O)[C@H]4O)cc3o2)cc1O [dosmin]
IC50 (rotavirus): 10 µM

COc1ccc([C@@H]2CC(=O)c3c(O)cc(O[C@@H]4O[C@H](CO[C@@H]5O[C@@H](C)[C@H](O)[C@@H](O)[C@H]5O)[C@@H](O)[C@H](O)[C@H]4O)cc3O2)cc1O [hesperidin]
IC50 (rotavirus): 10 µM

quercetrin [compound 46]
CC50 (MA104 cells; flavones (Table 2)): 27.2 µM
antiviral (antirotavirus) activity in words [1]: did not provide antiviral activity
